Calls of active or inactive are those of the source. The rule behind the calls is not given here.
Target: T1, Transient receptor potential cation channel subfamily V member 3 (Mus musculus) (UniProt Q8K424)
T1 sequence (whole entry): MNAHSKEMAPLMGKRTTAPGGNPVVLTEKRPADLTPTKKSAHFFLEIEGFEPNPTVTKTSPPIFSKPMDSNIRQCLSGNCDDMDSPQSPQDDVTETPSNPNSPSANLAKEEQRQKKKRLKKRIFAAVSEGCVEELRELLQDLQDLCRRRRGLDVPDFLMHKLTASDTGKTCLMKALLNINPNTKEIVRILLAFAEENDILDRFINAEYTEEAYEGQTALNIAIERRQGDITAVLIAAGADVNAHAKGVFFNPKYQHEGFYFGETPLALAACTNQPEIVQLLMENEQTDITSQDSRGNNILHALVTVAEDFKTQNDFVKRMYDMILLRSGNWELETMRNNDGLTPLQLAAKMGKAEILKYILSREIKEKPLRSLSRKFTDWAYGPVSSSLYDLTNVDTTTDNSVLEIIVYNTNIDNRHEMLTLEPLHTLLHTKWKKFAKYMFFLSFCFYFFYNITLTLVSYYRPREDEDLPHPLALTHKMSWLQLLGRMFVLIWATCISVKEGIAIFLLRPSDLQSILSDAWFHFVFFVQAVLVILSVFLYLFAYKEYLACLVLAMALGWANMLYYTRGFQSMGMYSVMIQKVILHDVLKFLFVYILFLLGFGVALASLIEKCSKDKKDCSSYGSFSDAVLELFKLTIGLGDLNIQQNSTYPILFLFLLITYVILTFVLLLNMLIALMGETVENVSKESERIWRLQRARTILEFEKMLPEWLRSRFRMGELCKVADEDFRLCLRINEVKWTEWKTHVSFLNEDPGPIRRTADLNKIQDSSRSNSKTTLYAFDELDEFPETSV
Assay: Agonist activity at mouse TRPV3 expressed in HEK293 cells assessed as increase in intracellular calcium level at 33 uM measured for 2.5 mins by Fluo-8-AM dye based fluorescence assay
Assay type: cell-based
Conditions: not given

| Activity | Structure (SMILES) |
| --- | --- |
| inactive | Cc1nn2c(O)cc(C3CCN(C(=O)OCc4ccccc4)CC3)nc2c1-c1ccc(Cl)cc1 |
| inactive | CCOC(=O)N1CCC(c2cc(O)n3nc(C)c(-c4ccc(C(F)(F)F)cc4)c3n2)CC1 |
| inactive | Cc1nn2c(O)cc(C3CCN(C(=O)OCc4ccccc4)CC3)nc2c1-c1ccc(F)cc1 |

| Structure (SMILES) | Activity |
| --- | --- |
| CCOC(=O)N1CCC(c2cc(O)n3nc(C)c(-c4ccc(F)cc4)c3n2)CC1 | inactive |

Target: T2, Short transient receptor potential channel 6 (Mus musculus, UniProt Q61143)
T2 sequence (Q61143 whole entry): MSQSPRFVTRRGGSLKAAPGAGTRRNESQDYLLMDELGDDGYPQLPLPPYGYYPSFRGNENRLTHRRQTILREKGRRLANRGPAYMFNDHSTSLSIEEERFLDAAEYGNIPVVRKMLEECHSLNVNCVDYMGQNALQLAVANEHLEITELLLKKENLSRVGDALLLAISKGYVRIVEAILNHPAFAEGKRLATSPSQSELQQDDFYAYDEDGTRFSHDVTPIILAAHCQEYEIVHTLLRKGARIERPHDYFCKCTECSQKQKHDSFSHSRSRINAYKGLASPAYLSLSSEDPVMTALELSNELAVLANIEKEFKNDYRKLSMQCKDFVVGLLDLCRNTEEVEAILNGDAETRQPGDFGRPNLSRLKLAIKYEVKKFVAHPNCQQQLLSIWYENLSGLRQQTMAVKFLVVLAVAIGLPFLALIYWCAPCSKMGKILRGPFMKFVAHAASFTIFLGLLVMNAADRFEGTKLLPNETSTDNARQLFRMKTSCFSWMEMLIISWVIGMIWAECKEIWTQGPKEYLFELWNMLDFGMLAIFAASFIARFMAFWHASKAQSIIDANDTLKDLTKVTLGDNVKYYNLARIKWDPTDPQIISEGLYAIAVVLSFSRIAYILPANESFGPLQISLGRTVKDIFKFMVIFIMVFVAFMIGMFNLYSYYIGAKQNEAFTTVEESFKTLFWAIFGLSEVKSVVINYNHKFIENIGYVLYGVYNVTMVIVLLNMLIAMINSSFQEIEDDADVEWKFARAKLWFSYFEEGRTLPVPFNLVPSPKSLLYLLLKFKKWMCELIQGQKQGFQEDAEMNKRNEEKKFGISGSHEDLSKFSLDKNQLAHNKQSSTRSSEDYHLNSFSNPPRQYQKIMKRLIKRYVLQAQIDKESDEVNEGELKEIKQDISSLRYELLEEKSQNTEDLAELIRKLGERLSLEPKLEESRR
Assay: Agonist activity at mouse TRPC6 expressed in HEK293 cells co-expressing Gq11-PLCbeta fused M5 receptor assessed as increase in intracellular calcium level measured for 2.5 mins by Fluo-8-AM dye-based fluorescence assay
Assay type: cell-based
Conditions: read-out: EC50

| EC50 | Structure (SMILES) |
| --- | --- |
| 7.79 µM | Cc1nn2c(O)cc(C3CCN(C(=O)OCc4ccccc4)CC3)nc2c1-c1ccc(Cl)cc1 |
| 3.91 µM | Cc1nn2c(O)cc(C3CCN(C(=O)OCc4ccccc4)CC3)nc2c1-c1ccc(F)cc1 |

| Structure (SMILES) | EC50 |
| --- | --- |
| CCOC(=O)N1CCC(c2cc(O)n3nc(C)c(-c4ccc(F)cc4)c3n2)CC1 | 4.66 µM |

Target: T3, Short transient receptor potential channel 3 (Homo sapiens, UniProt Q13507)
T3 sequence (Q13507 whole entry): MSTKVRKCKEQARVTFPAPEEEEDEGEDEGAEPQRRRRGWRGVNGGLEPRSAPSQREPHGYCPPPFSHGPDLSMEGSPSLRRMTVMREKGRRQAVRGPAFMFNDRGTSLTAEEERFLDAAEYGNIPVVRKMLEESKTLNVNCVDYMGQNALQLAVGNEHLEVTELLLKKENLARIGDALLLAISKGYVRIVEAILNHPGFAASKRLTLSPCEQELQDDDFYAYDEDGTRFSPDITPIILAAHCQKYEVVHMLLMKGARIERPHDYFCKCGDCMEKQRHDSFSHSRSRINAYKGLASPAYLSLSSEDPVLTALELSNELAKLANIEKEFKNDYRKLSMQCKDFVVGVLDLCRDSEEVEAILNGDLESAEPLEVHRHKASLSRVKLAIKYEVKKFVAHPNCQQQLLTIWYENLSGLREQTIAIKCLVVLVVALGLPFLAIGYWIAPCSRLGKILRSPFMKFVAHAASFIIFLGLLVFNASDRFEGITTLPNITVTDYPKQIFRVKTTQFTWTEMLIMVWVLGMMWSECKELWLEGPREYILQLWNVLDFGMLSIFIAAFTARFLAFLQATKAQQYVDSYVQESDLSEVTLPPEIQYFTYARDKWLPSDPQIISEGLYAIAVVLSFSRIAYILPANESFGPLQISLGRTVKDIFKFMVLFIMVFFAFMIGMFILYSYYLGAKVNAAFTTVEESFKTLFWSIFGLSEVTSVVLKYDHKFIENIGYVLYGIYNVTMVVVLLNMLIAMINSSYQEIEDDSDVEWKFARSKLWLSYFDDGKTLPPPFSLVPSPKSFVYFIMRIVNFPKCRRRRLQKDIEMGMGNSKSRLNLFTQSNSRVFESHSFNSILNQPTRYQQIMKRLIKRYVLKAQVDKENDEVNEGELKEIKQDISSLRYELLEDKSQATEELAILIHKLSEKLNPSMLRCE
Assay: Agonist activity at human TRPC3 expressed in HEK293 cells assessed as induction of membrane depolarization measured for 2.5 mins in presence of 0.5 mM Ca2+ by FLIPR membrane potential dye-based fluorescence assay
Assay type: cell-based
Conditions: not given
In short: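 HEK293 cells stably expressing human TRPC3, run on a FlexStation at 32 °C. Loaded with FMP dye, or Fluo-type Ca2+ dye with 2 mM probenecid. Extracellular NaCl/HEPES saline, pH 7.4, with 2 mM Ca2+ (standard) or 0.5 mM Ca2+. Read as F/F0. In 0.5 mM Ca2+, FMP EC50 from a Hill fit, n = 6.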

| EC50 | Structure (SMILES) |
| --- | --- |
| 138 nM | Cc1nn2c(O)cc(C3CCN(C(=O)OCc4ccccc4)CC3)nc2c1-c1ccc(Cl)cc1 |
| 236 nM | Cc1nn2c(O)cc(C3CCN(C(=O)OCc4ccccc4)CC3)nc2c1-c1ccc(F)cc1 |

| Structure (SMILES) | EC50 |
| --- | --- |
| CCOC(=O)N1CCC(c2cc(O)n3nc(C)c(-c4ccc(F)cc4)c3n2)CC1 | 450 nM |

Source: ChEMBL document CHEMBL4014306, “Pyrazolopyrimidines as Potent Stimulators for Transient Receptor Potential Canonical 3/6/7 Channels” (J Med Chem, 2017)
